UHRF1 MBD2 ctr: human UHRF1 methylated DNA binding inhibitors. UHRF1 binding to methylated oligo, TR-FRET. inhibition, % at 4.4 µM. hit rate 0.75% among 370,000. AID 687016; in the data active means inhibition above about 21%;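 further: UHRF1 SRA domain binding a hemimethylated CpG hairpin DNA probe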
LEDGF integ inh: blocks HIV-1 LEDGF/p75-dependent DNA integration. TR-FRET IN-LEDGF/p75 DNA integration, Eu/Cy5. inhibition, % at 3.7 µM. hit rate 0.64% among 370,000. AID 743269;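 active means inhibition above the screen-wide mean plus 3 SD, cut at about 13% in these data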;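 further: signal is the Cy5 over europium emission ratio at 671 and 618 nm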
MBD2 DNA inh: MBD2-methylated oligo binding inhibition; Q9UBB5; inhibition, % at 4.4 µM; TR-FRET, MBD2 binding to methylated oligonucleotide; hit rate 0.31% among 370,000; in the data active means inhibition above about 13%
Target sequence (Q9UBB5 whole entry, looked up): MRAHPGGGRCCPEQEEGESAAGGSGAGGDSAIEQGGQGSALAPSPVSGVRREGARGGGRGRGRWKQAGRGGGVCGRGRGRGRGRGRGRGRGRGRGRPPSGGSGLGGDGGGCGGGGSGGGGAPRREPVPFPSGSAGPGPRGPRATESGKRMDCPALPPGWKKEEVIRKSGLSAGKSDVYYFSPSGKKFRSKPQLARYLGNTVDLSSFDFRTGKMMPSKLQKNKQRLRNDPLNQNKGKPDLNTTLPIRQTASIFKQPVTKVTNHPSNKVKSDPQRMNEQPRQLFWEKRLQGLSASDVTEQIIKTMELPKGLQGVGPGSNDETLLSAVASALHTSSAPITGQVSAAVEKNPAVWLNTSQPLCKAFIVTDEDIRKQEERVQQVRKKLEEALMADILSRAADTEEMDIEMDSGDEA
TDP2 inh: blocks human TDP2 phosphodiesterase activity; recombinant TDP2, T5PNP hydrolysis, p-nitrophenol absorbance 415 nm; hit rate 0.34% among 370,000; inhibition, % at 12.8 µM; O95551; AID 720702;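 active means inhibition above the mean of all tested compounds plus 3 SD, set per campaign, cut at about 25% in these data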
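System – recombinant human TDP2 · Quantity – TDP2 enzyme at 120 nM final · Doses – single concentration, 12.8 µM nominal, with 1% DMSO · Incubation – 2 h at 37 °C · Measured by – epi absorbance of p-nitrophenol freed from T5PNP by hydrolysis · Read-out – % inhibition relative to enzyme-containing and enzyme-free wells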
TDP2 confirm: human TDP2 inhibition, confirmation; shares compounds with TDP2 inh; recombinant human TDP2, absorbance read-out; inhibition, % at 12.8 µM; hit rate 22% among 1,100; AID 743263; in the data active means inhibition above about 25%
Each line names hits and unclear results; the compound was inactive in the other large screens (follow-up assays come after a bar, where shown). Only some compounds are listed: those with a hit (about 1.6% of all), similar ones and a draw of the others.

COc1ccc(CN2CCNC(=O)C2CC(=O)N(C)CC2CCOCC2)cc1OC (configuration not stated)	none
Cn1c(N)c(C(=O)CCc2ccccc2)c(=O)n(C)c1=O	none
O=S1(=O)CC(O)C(NCc2cccnc2)C1 (configuration not stated)	none
Cn1c(=O)[nH]c(=O)c2c1nc(N(CCO)Cc1ccccc1)n2CCCc1ccccc1	none
CC(=O)Nc1ccc(C2=NN(C)C(=NCc3ccccc3)SC2)cc1	TDP2 inh 29 | TDP2 confirm inactive
Cc1nn(-c2ccccc2)c(Cl)c1C1C(C#N)=C(N)Oc2c1c(C)nn2-c1ccccc1 (configuration not stated)	TDP2 inh 27 | TDP2 confirm inactive
CCN(C(=O)COC(=O)c1[nH]c(=O)[nH]c(=O)c1N)c1ccccc1	TDP2 inh 30.3 | TDP2 confirm inactive
O=c1[nH]c(Nc2ccccn2)cc2ccccc12	TDP2 inh 49.1 | TDP2 confirm 27.4
O=C1c2nccnc2C(=O)N1c1ccc(C(F)(F)F)cc1	TDP2 inh 28 | TDP2 confirm inactive
CC(=O)Nc1ccc(/C=C2\CCc3ccccc3C2=O)cc1	TDP2 inh 26 | TDP2 confirm inactive
CC(=O)Nc1nc2cc([N+](=O)[O-])ccc2s1	TDP2 inh 35 | TDP2 confirm inactive
CCCCN(C(=O)c1cccc(-n2cccc2)c1)c1c(N)n(CCC)c(=O)[nH]c1=O	none
CC(=O)Nc1ccc(NC(=O)c2ccc(S(=O)(=O)N(C)c3ccccc3)cc2)cc1	none
N#C/C(=C\c1ccc(O)c(O)c1)C(=O)N1CCCC1	none
CC1=NN(CCC#N)C(=O)/C1=C/c1ccc(N(C)C)cc1	TDP2 inh 42 | TDP2 confirm inactive
NC(=O)C1CCN(C2=C(NS(=O)(=O)c3ccccc3)C(=O)c3ccccc3C2=O)CC1	none
CCCc1nc2c(=O)n(C)c(=O)nc-2n(C)n1	MBD2 DNA inh 22.0, TDP2 inh 95.2 | TDP2 confirm 87.3
Cc1ccc(C)c(CN2CCSCC2)c1	TDP2 inh 25.6 | TDP2 confirm inactive
COC(=O)[C@@]12CCCCC=C1N(CCc1ccc(Cl)cc1)C(=O)[C@H]2CC(=O)NCc1ccc(C)o1	none
CCOC(=O)[C@]12CCCC=C1N(Cc1ccc(OC)cc1)C(=O)[C@@H]2CC(=O)NCCC(C)C	none
C=CCCC(=O)N[C@H]1CC[C@@]23CCCN2C(=O)CCC[C@H]3[C@H]1C	none
C#CCNC(=O)C[C@H]1C[C@@]2(C(=O)OC)C(=C[C@H](C(C)C)O[C@@H]2C2CC2)N(CCc2ccc(OC)c(OC)c2)C1=O	none
Cc1cc(N2CCN(CC(C)(C)O)C[C@@H]2C)ccc1N1CCN(CC(C)(C)O)[C@H](C)C1	none
Cc1ccc(C)c(NC(=O)c2cnccn2)c1	TDP2 inh 28.6 | TDP2 confirm inactive
COC(=O)[C@]12C[C@H](CC(=O)NCCCN3CCCC3=O)C(=O)N(Cc3ccc4c(c3)OCO4)C1=C[C@H](C(C)C)O[C@@H]2C1CC1	none
CCOc1cc(/C=C\c2nc(O)c([N+](=O)[O-])c(=O)[nH]2)ccc1OC(C)C	TDP2 inh 25 | TDP2 confirm inactive
Cc1[nH][nH]c(=O)c1C(c1ccc(-c2ccc(C(=O)O)cc2)o1)c1c(C)[nH][nH]c1=O	TDP2 inh 59.7 | TDP2 confirm 31.8
CC(C)c1[nH]nc2c1C(c1ccc(Br)cc1)NC2=O (configuration not stated)	none
O=C(CCc1ccccc1)N[C@H]1[C@H](O)CCC[C@@]12C(=O)N(Cc1ccccc1)c1ccc(-c3ccccc3)cc12	none
CN1CCC(C)(C(=O)Nc2cccc(Oc3ccccc3)c2)C1 (configuration not stated)	TDP2 inh 81.4 | TDP2 confirm inactive
CN1CCN(Cc2c(O)ccc3occ(C(=O)c4ccccc4)c23)CC1	none
COc1cc(C(=S)N2CCCCC2)ccc1OCC(=O)N1CCCC1	none
CC(=O)c1nn(-c2ccccc2)cc1C(=O)c1ccc(C)cc1	none
